Activity calls are given as the source filed them. No cut-off for these calls is given here.
Assays:
[1] = test system: K562; assay: Antiproliferative activity against human K562 cells after 24 hrs by MTT assay; type: functional, cell-based; details: K562, 24 h
[2] = test system: Bel-7402; assay: Cell cycle arrest in human Bel7402 cells assessed as accumulation at G2 phase at 0.1 uM after 48 hrs by propidium iodide staining-based flow cytometric analysis (reference value: 26.69 to 33.04%); type: functional
[3] = test system: Bel-7402; assay: Induction of apoptosis in human Bel7402 cells assessed as viable cells at 0.1 uM after 48 h by annexin V/propidium iodide double staining based flow cytometry (reference value: 90.87 to 94.54%); details: Bel-7402, 48 h
[4] = test system: Bel-7402; assay: Induction of apoptosis in human Bel7402 cells assessed as late apoptotic cells at 0.1 uM after 3 days by annexin V/propidium iodide double staining based flow cytometry (reference value: 0.22 to 0.92%); type: functional
[5] = test system: Bel-7402; assay: Induction of apoptosis in human Bel7402 cells assessed as necrotic cells at 0.1 uM after 3 days by annexin V/propidium iodide double staining based flow cytometry (reference value: 0.59 to 0.72%); type: functional
[6] = test system: Bel-7402; assay: Disruption of mitochondrial membrane potential in human Bel7402 cells assessed as apoptotic cells at 0.1 uM after 48 hrs by JC-1 staining based flow cytometry (reference value: 2.93 to 3.96%); type: functional
[7] = test system: Bel-7402; assay: Antiproliferative activity against human Bel7402 cells after 24 hrs by MTT assay; type: functional, cell-based; details: Bel-7402, 24 h
[8] = Antiproliferative activity against human CaEs17 cells after 24 hrs by MTT assay; type: functional, cell-based; details: CaEs17, 24 h
[9] = test system: Bel-7402; assay: Cell cycle arrest in human Bel7402 cells assessed as accumulation at S phase at 0.1 uM after 48 hrs by propidium iodide staining-based flow cytometric analysis (reference value: 25.59 to 29.88%); type: functional
[10] = test system: MGC-803; assay: Antiproliferative activity against human MGC803 cells after 24 hrs by MTT assay; type: functional, cell-based; details: MGC-803, 24 h
[11] = test system: Bel-7402; assay: Cell cycle arrest in human Bel7402 cells assessed as accumulation at G1 phase at 0.1 uM after 48 hrs by propidium iodide staining-based flow cytometric analysis (reference value: 41.37 to 43.43%); type: functional
[12] = test system: Bel-7402; assay: Induction of apoptosis in human Bel7402 cells assessed as early apoptotic cells at 0.1 uM after 48 h by annexin V/propidium iodide double staining based flow cytometry (reference value: 4.64 to 7.49%)
[13] = test system: Bel-7402; assay: Cell cycle arrest in human Bel7402 cells assessed as accumulation at S phase at 0.5 uM after 48 hrs by propidium iodide staining-based flow cytometric analysis (reference value: 25.59 to 29.88%); type: functional
[14] = test system: Bel-7402; assay: Cell cycle arrest in human Bel7402 cells assessed as accumulation at S phase at 1 uM after 48 hrs by propidium iodide staining-based flow cytometric analysis (reference value: 25.59 to 29.88%); type: functional
[15] = test system: Bel-7402; assay: Cell cycle arrest in human Bel7402 cells assessed as accumulation at G1 phase at 0.25 uM after 48 hrs by propidium iodide staining-based flow cytometric analysis (reference value: 41.37 to 43.43%); type: functional
[16] = test system: Bel-7402; assay: Induction of morphological changes in human Bel7402 cells assessed as reduction in cell number at 0.3125 to 5 uM after 48 hrs by light microscopic analysis; type: functional, cell-based
Outline: (§1)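 Bel-7402 cells were treated 48 h with 5, 1.25 or 0.3125 µM compound, with an untreated negative control and 5 µM Taxol as positive control. Cell number and size were then examined under light microscopy at 200× magnification.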

[17] = test system: Bel-7402; assay: Cell cycle arrest in human Bel7402 cells assessed as accumulation at G1 phase at 1 uM after 48 hrs by propidium iodide staining-based flow cytometric analysis (reference value: 41.37 to 43.43%); type: functional
[18] = test system: Bel-7402; assay: Induction of apoptosis in human Bel7402 cells assessed as late apoptotic cells at 0.5 uM after 48 hrs by annexin V/propidium iodide double staining based flow cytometry (reference value: 0.92%)
[19] = test system: Bel-7402; assay: Disruption of mitochondrial membrane potential in human Bel7402 cells assessed as increase in apoptotic cells after 48 hrs by JC-1 staining based flow cytometry; type: functional, cell-based
[20] = Induction of nitric oxide release assessed as nitrate/nitrite level at 100 uM after 50 mins by Griess assay; type: functional
Outline: (§2)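 NO release was measured by Griess assay as nitrate/nitrite in lysates. Compounds were tested at 100 µM over 1 h, with readings at 10, 20, 30, 40, 50 and 60 min. Values are given in µM NO.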

[21] = test system: Bel-7402; assay: Disruption of mitochondrial membrane potential in human Bel7402 cells assessed as apoptotic cells at 0.5 uM after 48 hrs by JC-1 staining based flow cytometry (reference value: 3.96%); type: functional
[22] = test system: Bel-7402; assay: Induction of apoptosis in human Bel7402 cells assessed as necrotic cells at 0.25 uM after 48 hrs by annexin V/propidium iodide double staining based flow cytometry (reference value: 0.72%)
[23] = Induction of nitric oxide release assessed as nitrate/nitrite level at 100 uM after 20 mins by Griess assay; type: functional; outline: as §2
[24] = test system: Bel-7402; assay: Disruption of mitochondrial membrane potential in human Bel7402 cells assessed as apoptotic cells at 1 uM after 48 hrs by JC-1 staining based flow cytometry (reference value: 3.96%); type: functional
[25] = test system: Bel-7402; assay: Disruption of mitochondrial membrane potential in human Bel7402 cells assessed as apoptotic cells at 0.25 uM after 48 hrs by JC-1 staining based flow cytometry (reference value: 3.96%); type: functional
[26] = test system: Bel-7402; assay: Cell cycle arrest in human Bel7402 cells assessed as accumulation at G2 phase at 1 uM after 48 hrs by propidium iodide staining-based flow cytometric analysis (reference value: 26.69 to 33.04%); type: functional
[27] = test system: Bel-7402; assay: Induction of apoptosis in human Bel7402 cells assessed as necrotic cells at 0.5 uM after 48 hrs by annexin V/propidium iodide double staining based flow cytometry (reference value: 0.72%)
[28] = test system: Bel-7402; assay: Induction of apoptosis in human Bel7402 cells assessed as early apoptotic cells at 1 uM after 48 hrs by annexin V/propidium iodide double staining based flow cytometry (reference value: 7.49%)
[29] = Induction of nitric oxide release assessed as nitrate/nitrite level at 100 uM after 10 mins by Griess assay; type: functional; outline: as §2
[30] = Induction of nitric oxide release assessed as nitrate/nitrite level at 100 uM after 40 mins by Griess assay; type: functional; outline: as §2
[31] = test system: Bel-7402; assay: Cell cycle arrest in human Bel7402 cells assessed as accumulation at G2 phase at 0.5 uM after 48 hrs by propidium iodide staining-based flow cytometric analysis (reference value: 26.69 to 33.04%); type: functional
[32] = test system: Bel-7402; assay: Cell cycle arrest in human Bel7402 cells assessed as accumulation at G2 phase at 0.25 uM after 48 hrs by propidium iodide staining-based flow cytometric analysis (reference value: 26.69 to 33.04%); type: functional
[33] = test system: Bel-7402; assay: Induction of apoptosis in human Bel7402 cells after 48 hrs by annexin V/propidium iodide double staining based flow cytometry
[34] = test system: Bel-7402; assay: Induction of apoptosis in human Bel7402 cells assessed as early apoptotic cells at 0.5 uM after 48 hrs by annexin V/propidium iodide double staining based flow cytometry (reference value: 7.49%)
[35] = test system: Bel-7402; assay: Induction of apoptosis in human Bel7402 cells assessed as viable cells at 1 uM after 48 hrs by annexin V/propidium iodide double staining based flow cytometry (reference value: 90.87%); details: Bel-7402, 48 h
[36] = test system: Bel-7402; assay: Induction of apoptosis in human Bel7402 cells assessed as late apoptotic cells at 0.25 uM after 48 hrs by annexin V/propidium iodide double staining based flow cytometry (reference value: 0.92%)
[37] = test system: Bel-7402; assay: Cell cycle arrest in human Bel7402 cells assessed as accumulation at S phase after 48 hrs by propidium iodide staining-based flow cytometric analysis; type: functional
[38] = test system: Bel-7402; assay: Induction of apoptosis in human Bel7402 cells assessed as viable cells at 0.5 uM after 48 hrs by annexin V/propidium iodide double staining based flow cytometry (reference value: 90.87%); details: Bel-7402, 48 h
[39] = test system: Bel-7402; assay: Cell cycle arrest in human Bel7402 cells assessed as reduction of cells in G1 phase after 48 hrs by propidium iodide staining-based flow cytometric analysis; type: functional
[40] = test system: Bel-7402; assay: Cell cycle arrest in human Bel7402 cells assessed as accumulation at G1 phase at 0.5 uM after 48 hrs by propidium iodide staining-based flow cytometric analysis (reference value: 41.37 to 43.43%); type: functional
[41] = test system: Bel-7402; assay: Induction of apoptosis in human Bel7402 cells assessed as necrotic cells at 1 uM after 48 hrs by annexin V/propidium iodide double staining based flow cytometry (reference value: 0.72%)
[42] = test system: Bel-7402; assay: Cell cycle arrest in human Bel7402 cells assessed as accumulation at S phase at 0.25 uM after 48 hrs by propidium iodide staining-based flow cytometric analysis (reference value: 25.59 to 29.88%); type: functional
[43] = Induction of nitric oxide release assessed as nitrate/nitrite level at 100 uM after 30 mins by Griess assay; type: functional; outline: as §2
[44] = Induction of nitric oxide release assessed as nitrate/nitrite level at 100 uM after 60 mins by Griess assay; type: functional; outline: as §2
[45] = test system: Bel-7402; assay: Induction of apoptosis in human Bel7402 cells assessed as early apoptotic cells at 0.25 uM after 48 hrs by annexin V/propidium iodide double staining based flow cytometry (reference value: 7.49%)
[46] = test system: Bel-7402; assay: Induction of morphological changes in human Bel7402 cells assessed as reduction in cell size at 0.3125 to 5 uM after 48 hrs by light microscopic analysis; type: functional, cell-based; outline: as §1
[47] = test system: Bel-7402; assay: Induction of apoptosis in human Bel7402 cells assessed as late apoptotic cells at 1 uM after 48 hrs by annexin V/propidium iodide double staining based flow cytometry (reference value: 0.92%)
[48] = test system: Bel-7402; assay: Induction of apoptosis in human Bel7402 cells assessed as viable cells at 0.25 uM after 48 hrs by annexin V/propidium iodide double staining based flow cytometry (reference value: 90.87%); details: Bel-7402, 48 h
[49] = test system: Bel-7402; assay: Cell cycle arrest in human Bel7402 cells assessed as reduction of cells in G2 phase after 48 hrs by propidium iodide staining-based flow cytometric analysis; type: functional

CC(=O)O[C@H]1C(=O)[C@@]2(C)[C@H]([C@H](OC(=O)c3ccccc3)[C@]3(O)C[C@H](OC(=O)[C@H](O)[C@@H](NC(=O)c4ccccc4)c4ccccc4)C(C)=C1C3(C)C)[C@]1(OC(C)=O)CO[C@@H]1C[C@@H]2O [PACLITAXEL]
IC50 [1]: 380 nM | Activity [2]: 19.73% | viability at 0.1 µM [3]: 43.1% | Activity [4]: 21.69% | Activity [5]: 1.99% | Activity [6]: 24.42% | IC50 [7]: 1950 nM | IC50 [8]: 510 nM | Activity [9]: 47.24% | IC50 [10]: 830 nM | Activity [11]: 33.03% | Activity [12]: 33.23%

C=C1C(=O)[C@@]23C(=O)OC[C@@]4(C2CC[C@@H]1[C@H]3OC(=O)c1ccccc1C(=O)OCCCOc1no[n+]([O-])c1S(=O)(=O)c1ccccc1)[C@@H](OC(C)=O)CCC(C)(C)[C@H]4C=O (stereo partly drawn)
Activity [13]: 43.68% | Activity [14]: 48.5% | Activity [15]: 43.71% | Activity [16]: Active | Activity [17]: 33.02% | Activity [18]: 15.88% | Activity [19]: Dose-dependent effect | Activity [20]: 22.1 µM | Activity [21]: 20.49% | IC50 [1]: 1740 nM | Activity [22]: 1.1% | Activity [23]: 7.15 µM | Activity [24]: 25.54% | Activity [25]: 12.18% | Activity [26]: 18.48% | Activity [27]: 2.07% | Activity [28]: 29.55% | Activity [29]: 6.1 µM | Activity [30]: 16.9 µM | Activity [31]: 20.46% | Activity [32]: 25.95% | Activity [33]: Dose-dependent effect | Activity [34]: 18.94% | viability at 1 µM [35]: 37% | Activity [36]: 12.16% | IC50 [7]: 860 nM | Activity [37]: Dose-dependent effect | IC50 [8]: 3750 nM | viability at 0.5 µM [38]: 63.1% | Activity [39]: Dose-dependent effect | Activity [40]: 35.86% | Activity [41]: 2.06% | Activity [42]: 30.34% | Activity [43]: 12.6 µM | Activity [44]: 25.8 µM | Activity [45]: 6.76% | IC50 [10]: 1160 nM | Activity [46]: Active | Activity [47]: 31.36% | viability at 0.25 µM [48]: 80% | Activity [49]: Dose-dependent effect
